According to ChEMBL document CHEMBL1138208, “Discovery of N-[(1S,2S)-3-(4-Chlorophenyl)-2- (3-cyanophenyl)-1-methylpropyl]-2-methyl-2- {[5-(trifluoromethyl)pyridin-2-yl]oxy}propanamide (MK-0364), a novel, acyclic cannabinoid-1 receptor inverse agonist for the treatment of obesity” (J Med Chem, 2006):
Active and inactive are the calls of the source. The rule behind the calls is not given here.

Legend:
Cannabinoid receptor 1 = Cannabinoid receptor 1 (Homo sapiens, UniProt P21554); test: biochemical; format: cell-based, CHO
Cannabinoid receptor 2 = Cannabinoid receptor 2 (Homo sapiens, UniProt P34972); test: Inhibition of [3H]CP-55940 binding to human recombinant CB2 receptor in CHO cells; format: cell-based
[1] = Bioavailability in Sprague-Dawley rat at 1 mg/kg, iv and 2 mg/kg, po; format: ADME, organism-based; conditions: in vivo
[2] = Drug level in Sprague-Dawley rat brain at 1 mg/kg, iv after 1 hr; format: ADME, organism-based; design: dose 1 mg/kg, route intravenous; conditions: read-out: Drug uptake
[3] = Drug level in Sprague-Dawley rat plasma at 1 mg/kg, iv after 1 hr; format: ADME, organism-based; design: dose 1 mg/kg, route intravenous; conditions: read-out: Drug uptake
Rattus norvegicus [4] = test: Reduction in food uptake in DIO Sprague-Dawley rat at 3 mg/kg, po; format: functional; design: scale not given: the % may be the effect or the level left
In short: (§1)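 Diet-induced obese rats were dosed orally. Overnight food intake was measured and reported as % change (mean ± error).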

Rattus norvegicus [5] = test: Reduction in food uptake in DIO Sprague-Dawley rat at 10 mg/kg, po; format: functional; design: scale not given: the % may be the effect or the level left
In short: as §1

Homo sapiens = species: Homo sapiens; test: Protein binding in human liver microsome; format: ADME; conditions: microsomes
In short: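 The tritiated compound was incubated with liver microsomes. Irreversible (covalent) binding of radioactivity to microsomal protein was measured after 1 h of incubation and expressed as pmol equiv/mg protein.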

[6] = Bioavailability in dog at 0.2 mg/kg, iv and 0.4 mg/kg, po; format: ADME, organism-based, Canis lupus familiaris; conditions: in vivo
[7] = Half life in dog at 0.2 mg/kg, iv and 0.4 mg/kg, po; format: ADME, organism-based, Canis lupus familiaris; conditions: in vivo
[8] = Bioavailability in rhesus monkey at 0.2 mg/kg, iv and 0.4 mg/kg, po; format: ADME, organism-based, Macaca mulatta; conditions: in vivo
[9] = Half life in rhesus monkey at 0.2 mg/kg, iv and 0.4 mg/kg, po; format: ADME, organism-based, Macaca mulatta; conditions: in vivo
Rattus norvegicus [10] = test: Reduction in Sprague-Dawley rat body weight at 0.3 mg/kg, po after 14 days relative to control; format: functional; design: scale not given: the % may be the effect or the level left
In short: (§2)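 Diet-induced obese (DIO) rats were dosed orally once daily (qd) for 14 days at 0.3, 1 or 3 mg/kg. Body weight change is expressed as percent reduction relative to vehicle-treated animals.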

Rattus norvegicus [11] = test: Inhibition of CP-55940-induced decrease in body temperature in Sprague-Dawley rat at 3 mg/kg, iv; format: functional, organism-based; design: dose 3 mg/kg
Rattus norvegicus [12] = test: Reduction in Sprague-Dawley rat body weight at 1 mg/kg, po after 14 days relative to control; format: functional; design: scale not given: the % may be the effect or the level left
In short: as §2

Rattus norvegicus [13] = test: Reduction in Sprague-Dawley rat body weight at 3 mg/kg, po after 14 days relative to control; format: functional; design: scale not given: the % may be the effect or the level left
In short: as §2

Chain of Cannabinoid receptor 1 (P21554 whole entry): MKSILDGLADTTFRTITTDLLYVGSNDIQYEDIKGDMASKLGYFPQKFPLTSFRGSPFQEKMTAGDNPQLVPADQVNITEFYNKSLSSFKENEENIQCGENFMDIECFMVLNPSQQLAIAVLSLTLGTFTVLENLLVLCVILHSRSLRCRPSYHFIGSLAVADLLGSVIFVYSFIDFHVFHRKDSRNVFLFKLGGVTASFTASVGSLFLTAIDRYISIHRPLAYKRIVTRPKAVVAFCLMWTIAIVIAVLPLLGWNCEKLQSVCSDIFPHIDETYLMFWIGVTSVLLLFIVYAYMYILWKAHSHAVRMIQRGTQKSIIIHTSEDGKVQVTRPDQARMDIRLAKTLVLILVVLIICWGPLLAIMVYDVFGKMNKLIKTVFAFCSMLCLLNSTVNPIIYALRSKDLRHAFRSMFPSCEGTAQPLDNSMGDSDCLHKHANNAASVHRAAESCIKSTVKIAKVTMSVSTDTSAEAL
Chain of Cannabinoid receptor 2 (P34972 whole entry): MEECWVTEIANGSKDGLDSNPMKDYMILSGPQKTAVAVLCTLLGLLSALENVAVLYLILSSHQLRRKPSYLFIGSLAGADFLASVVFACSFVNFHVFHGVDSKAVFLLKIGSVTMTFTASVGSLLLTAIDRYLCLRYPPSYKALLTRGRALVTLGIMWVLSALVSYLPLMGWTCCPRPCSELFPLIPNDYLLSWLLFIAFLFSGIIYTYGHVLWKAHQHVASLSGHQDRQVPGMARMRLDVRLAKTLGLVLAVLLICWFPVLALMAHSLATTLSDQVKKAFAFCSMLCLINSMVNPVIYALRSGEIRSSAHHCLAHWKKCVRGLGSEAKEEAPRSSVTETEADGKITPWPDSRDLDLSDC

C[C@H](NC(=O)C(C)(C)Oc1cccnc1)[C@@H](Cc1ccc(Cl)cc1)c1ccccc1
IC50 (Cannabinoid receptor 1): 19 nM

C[C@@H](NC(=O)C(C)(C)Oc1ccc(Cl)cc1)[C@H](Cc1ccc(Cl)cc1)c1ccccc1
IC50 (Cannabinoid receptor 1): 170 nM
IC50 (Cannabinoid receptor 2): 1700 nM

C[C@H](NC(=O)C(C)(C)Oc1cc(F)cc(F)c1)[C@@H](Cc1ccc(Cl)cc1)c1ccccc1
bioavailability [1]: 19%
concentration at 1 h [2]: 270 nM
concentration at 1 h [3]: 350 nM
Activity (Rattus norvegicus [4]): 55%
Activity (Rattus norvegicus [5]): 81%
Activity (Homo sapiens): 1700 pmol/mg

C[C@H](NC(=O)C(C)(C)Oc1ccc(C(F)(F)F)cn1)[C@@H](Cc1ccc(Cl)cc1)c1cccc(C#N)c1 [TARANABANT]
bioavailability [1]: 74%
concentration at 1 h [2]: 110 nM
concentration at 1 h [3]: 180 nM
bioavailability [6]: 31%
half-life [7]: 14 h
bioavailability [8]: 31%
half-life [9]: 3.6 h
Activity (Rattus norvegicus [10]): 4%
Activity (Rattus norvegicus [11]): Active
Activity (Rattus norvegicus [12]): 5%
Activity (Rattus norvegicus [13]): 7%
Activity (Homo sapiens): 27 pmol/mg

C[C@H](NC(=O)C(C)(C)Oc1ccc(Cl)cc1)[C@@H](Cc1ccc(Cl)cc1)c1ccccc1F
IC50 (Cannabinoid receptor 1): 12 nM
IC50 (Cannabinoid receptor 2): 410 nM

C[C@H](NC(=O)C(C)(C)Oc1ccc(Cl)cc1)[C@@H](Cc1ccc(C(F)(F)F)cc1)c1ccccc1
IC50 (Cannabinoid receptor 1): 3.4 nM

C[C@H](NC(=O)C(C)(C)Oc1ccc(C(F)(F)F)cn1)[C@@H](Cc1ccc(Cl)cc1)c1ccccc1
Activity (Homo sapiens): 88 pmol/mg

C[C@H](NC(=O)C(C)(C)Oc1ccccn1)[C@@H](Cc1ccc(Cl)cc1)c1ccccc1
Activity (Homo sapiens): 910 pmol/mg

C[C@H](NC(=O)C(C)(C)Oc1ccc(Cl)cc1)[C@@H](Cc1ccccc1)c1ccccc1
IC50 (Cannabinoid receptor 1): 33 nM

C[C@H](NC(=O)C(C)(C)Oc1ccc(Cl)cc1)[C@@H](Cc1ccc(Cl)cc1)c1ccc(F)cc1
IC50 (Cannabinoid receptor 1): 90 nM

C[C@H](NC(=O)C(C)(C)Oc1ccc(Cl)cc1)[C@@H](Cc1ccc(Cl)cc1)c1cccc(F)c1
IC50 (Cannabinoid receptor 1): 2.8 nM
IC50 (Cannabinoid receptor 2): 530 nM

C[C@@H](NC(=O)C(C)(C)Oc1ccc(Cl)cc1)[C@H](Cc1ccc(Cl)cc1)c1ccc(Cl)cc1
IC50 (Cannabinoid receptor 1): 13 nM
IC50 (Cannabinoid receptor 2): 600 nM

C[C@H](NC(=O)C(C)(C)Oc1ccc(Cl)cc1)[C@@H](Cc1ccccc1Cl)c1ccccc1
IC50 (Cannabinoid receptor 1): 140 nM

C[C@H](NC(=O)C(C)(C)Oc1ccc(Cl)cn1)[C@@H](Cc1ccc(Cl)cc1)c1ccccc1
Activity (Homo sapiens): 300 pmol/mg

C[C@H](NC(=O)C(C)(C)Oc1ccc(Cl)cc1)[C@@H](Cc1ccc(F)cc1)c1ccccc1
IC50 (Cannabinoid receptor 1): 14 nM

C[C@H](NC(=O)C(C)(C)Oc1ccccc1)[C@@H](Cc1ccc(Cl)cc1)c1ccccc1
Activity (Homo sapiens): 3900 pmol/mg

C[C@H](NC(=O)C(C)(C)Oc1ccncc1)[C@H](Cc1ccc(Cl)cc1)c1ccccc1
IC50 (Cannabinoid receptor 1): 17 nM
IC50 (Cannabinoid receptor 2): 1200 nM

C[C@H](NC(=O)C(C)(C)Oc1ccccc1Cl)[C@@H](Cc1ccc(Cl)cc1)c1ccccc1
IC50 (Cannabinoid receptor 1): 18 nM
